How the values were obtained:
Hepatitis C virus [1] = assay: Antiviral activity against HCV genotype 1b transfected in human hepatoma cell assessed as inhibition of viral replication; assay type: functional, organism-based, Hepacivirus hominis
Rattus norvegicus [2] = assay: (§1) Oral bioavailability in Sprague-Dawley rat at 5 mg/kg; assay type: ADME, organism-based; settings: in vivo, BLD = below limit of detection
In short: (§2)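 Dosing was oral at 5 mg/kg and IV at 1 mg/kg (n = 3 each). Bioavailability was calculated from jugular vein drug concentrations after oral administration relative to IV administration. Limit of detection 0.5 ng/mL.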

Rattus norvegicus [3] = assay: Metabolic absorption in Sprague-Dawley rat at 5 mg/kg, po; assay type: ADME, organism-based; set-up: dose 5 mg/kg, route oral; settings: in vivo
In short: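 Rats (n = 3 per route) were dosed orally at 5 mg/kg and intravenously at 1 mg/kg. Value calculated from portal vein drug concentrations after oral dosing relative to those after IV dosing. Limit of detection 0.5 ng/mL.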

Rattus norvegicus [4] = assay: (§3) AUC (0 to infinity) in Sprague-Dawley rat at 5 mg/kg, po; assay type: ADME, organism-based, Plasma; set-up: time infinity, dose 5 mg/kg, route oral; settings: in vivo, BLD = below limit of detection
In short: (§4)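 Rats (n = 3 per route) received compound orally at 5 mg/kg or intravenously at 1 mg/kg. Plasma drug levels were measured with a limit of detection of 0.5 ng/mL, and no PK data were generated for samples below it.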

Hepatitis C virus [5] = assay: Antiviral activity against HCV genotype 1a transfected in human hepatoma cell assessed as inhibition of viral replication; assay type: functional, organism-based, Hepacivirus hominis; settings: subtype 1a
[6] = Inhibition of HCV genotype 1 a NS3/4A protease by FRET assay; set-up: species or system Hepatitis C virus subtype 1a
[7] = Clearance in Sprague-Dawley rat at 1 mg/kg, iv; assay type: ADME, organism-based; set-up: dose 1 mg/kg, route intravenous; settings: in vivo; in short: as §4
[8] = as §1; assay type: ADME, organism-based; settings: Sprague-Dawley, in vivo; in short: as §2
[9] = as §3; assay type: ADME, organism-based, Plasma; set-up: time infinity, dose 5 mg/kg, route oral; settings: Sprague-Dawley, plasma; in short: as §4

Structure (SMILES)	EC50 (Hepatitis C virus [1]) [nM]	F (Rattus norvegicus [2])	Activity (Rattus norvegicus [3]; BLD = below limit of detection)	AUC (Rattus norvegicus [4])	EC50 (Hepatitis C virus [5]) [nM]	IC50 [6] [nM]	clearance [7] [mL/min/kg]	bioavailability [8] [%]	Activity (Rattus norvegicus [3]) [%]	AUC(0-inf) [9] [ng·h/mL]
O=C(N[C@H]1CCCCC/C=C\[C@@H]2C[C@@]2(C(=O)NS(=O)(=O)c2ccc3c(c2)COB3O)NC(=O)[C@@H]2C[C@@H](OC(=O)N3Cc4cccc(F)c4C3)CN2C1=O)OC1CCCC1	12	–	–	–	70	0.8	–	–	–	–
C=C[C@@H]1C[C@]1(NC(=O)[C@@H]1C[C@@H]2CN1C(=O)[C@H](C(C)(C)C)NC(=O)OCC(C)(C)CCCCc1cccc3c1CN(C3)C(=O)O2)C(=O)NS(=O)(=O)c1ccc2c(c1)B(O)OC2	20	–	–	–	78	0.4	–	–	–	–
CC(C)(C)OC(=O)N[C@H]1CCCCC/C=C\[C@@H]2C[C@@]2(C(=O)NS(=O)(=O)C2CC2)NC(=O)[C@@H]2C[C@@H](OC(=O)N3Cc4cccc(F)c4C3)CN2C1=O [DANOPREVIR]	1.1	–	–	–	1	0.4	10.7	20	17.4	1750

The remaining compounds from weak to strong by EC50 (Hepatitis C virus [1]), led by results:

EC50 (Hepatitis C virus [1]) [nM]	F (Rattus norvegicus [2])	Activity (Rattus norvegicus [3]; BLD = below limit of detection)	AUC (Rattus norvegicus [4])	EC50 (Hepatitis C virus [5]) [nM]	IC50 [6] [nM]	clearance [7] [mL/min/kg]	bioavailability [8] [%]	Activity (Rattus norvegicus [3]) [%]	AUC(0-inf) [9] [ng·h/mL]	Structure (SMILES)
15	–	–	–	66	0.6	–	–	–	–	C=C[C@@H]1C[C@]1(NC(=O)[C@@H]1C[C@@H]2CN1C(=O)[C@H](C(C)(C)C)NC(=O)OCC(C)(C)CCCCc1cccc3c1CN(C3)C(=O)O2)C(=O)NS(=O)(=O)c1ccc2c(c1)COB2O
12	–	–	–	52	0.3	82	1.2	1.6	14	C=C[C@@H]1C[C@]1(NC(=O)[C@@H]1C[C@@H]2CN1C(=O)[C@H](C(C)(C)C)NC(=O)OCC(C)(C)CCCCc1cccc3c1CN(C3)C(=O)O2)C(=O)NS(=O)(=O)c1cccc2c1COB2O
8	BLD	BLD	BLD	66	0.8	111	–	–	–	O=C(N[C@H]1CCCCC/C=C\[C@@H]2C[C@@]2(C(=O)NS(=O)(=O)c2ccc3c(c2)B(O)OC3)NC(=O)[C@@H]2C[C@@H](OC(=O)N3Cc4cccc(F)c4C3)CN2C1=O)OC1CCCC1

From ChEMBL document CHEMBL1287735, “Synthesis of new acylsulfamoyl benzoxaboroles as potent inhibitors of HCV NS3 protease” (Bioorg Med Chem Lett, 2010)
